Data from ChEMBL document CHEMBL4613316, “Synthesis and Selective Functionalization of Thiadiazine 1,1-Dioxides with Efficacy in a Model of Huntington's Disease” (ACS Med Chem Lett, 2020).
The source made the active and inactive calls. The rule behind the calls is not given here.

Legend:
[1] = species: Homo sapiens; experiment: Agonist activity at HSP70 in human HEK293H cells transfected with HTT17Q assessed as reduction in HTT protein aggregation at 10 uM measured after 6 hrs by DAPI staining based confocal microscopy; assay type: cell-based
Method in brief: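 HEK293H cells transfected with 4 μg HTT17Q-mCherry construct; 24 h post-transfection treated with 10 μM compound or DMSO vehicle control for 6 h. Cells stained with DAPI and imaged by confocal microscopy. Aggregates (puncta) counted per cell with a bright-spot detection tool. Significance assessed against DMSO control.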

[2] = molecular target: Histone deacetylase 3 (Homo sapiens) (UniProt O15379); experiment: Inhibition of HDAC3 in human HeLa nuclear extract at 0.1 to 1 uM using HDAC substrate incubated for 30 mins by microplate reader assay; assay type: cell-free
Sequence of Histone deacetylase 3 (Homo sapiens) (O15379 whole entry): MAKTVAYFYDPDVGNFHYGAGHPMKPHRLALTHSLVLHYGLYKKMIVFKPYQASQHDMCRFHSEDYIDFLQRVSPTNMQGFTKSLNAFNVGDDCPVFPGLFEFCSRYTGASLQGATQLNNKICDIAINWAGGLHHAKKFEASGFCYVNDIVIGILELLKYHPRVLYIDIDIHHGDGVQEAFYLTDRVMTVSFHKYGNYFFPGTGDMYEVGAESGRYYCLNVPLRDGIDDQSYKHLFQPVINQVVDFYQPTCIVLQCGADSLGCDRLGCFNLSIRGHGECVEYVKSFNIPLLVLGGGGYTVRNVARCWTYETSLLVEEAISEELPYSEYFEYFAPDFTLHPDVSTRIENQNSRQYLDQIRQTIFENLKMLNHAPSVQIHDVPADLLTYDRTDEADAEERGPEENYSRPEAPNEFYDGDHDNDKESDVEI

[3] = molecular target: Histone deacetylase 5 (Homo sapiens) (UniProt Q9UQL6); experiment: Inhibition of recombinant human GST-His-tagged HDAC5 at 0.1 to 1 uM using fluorogenic HDAC substrate incubated for 30 mins by microplate reader assay
Sequence of Histone deacetylase 5 (Homo sapiens) (Q9UQL6 whole entry): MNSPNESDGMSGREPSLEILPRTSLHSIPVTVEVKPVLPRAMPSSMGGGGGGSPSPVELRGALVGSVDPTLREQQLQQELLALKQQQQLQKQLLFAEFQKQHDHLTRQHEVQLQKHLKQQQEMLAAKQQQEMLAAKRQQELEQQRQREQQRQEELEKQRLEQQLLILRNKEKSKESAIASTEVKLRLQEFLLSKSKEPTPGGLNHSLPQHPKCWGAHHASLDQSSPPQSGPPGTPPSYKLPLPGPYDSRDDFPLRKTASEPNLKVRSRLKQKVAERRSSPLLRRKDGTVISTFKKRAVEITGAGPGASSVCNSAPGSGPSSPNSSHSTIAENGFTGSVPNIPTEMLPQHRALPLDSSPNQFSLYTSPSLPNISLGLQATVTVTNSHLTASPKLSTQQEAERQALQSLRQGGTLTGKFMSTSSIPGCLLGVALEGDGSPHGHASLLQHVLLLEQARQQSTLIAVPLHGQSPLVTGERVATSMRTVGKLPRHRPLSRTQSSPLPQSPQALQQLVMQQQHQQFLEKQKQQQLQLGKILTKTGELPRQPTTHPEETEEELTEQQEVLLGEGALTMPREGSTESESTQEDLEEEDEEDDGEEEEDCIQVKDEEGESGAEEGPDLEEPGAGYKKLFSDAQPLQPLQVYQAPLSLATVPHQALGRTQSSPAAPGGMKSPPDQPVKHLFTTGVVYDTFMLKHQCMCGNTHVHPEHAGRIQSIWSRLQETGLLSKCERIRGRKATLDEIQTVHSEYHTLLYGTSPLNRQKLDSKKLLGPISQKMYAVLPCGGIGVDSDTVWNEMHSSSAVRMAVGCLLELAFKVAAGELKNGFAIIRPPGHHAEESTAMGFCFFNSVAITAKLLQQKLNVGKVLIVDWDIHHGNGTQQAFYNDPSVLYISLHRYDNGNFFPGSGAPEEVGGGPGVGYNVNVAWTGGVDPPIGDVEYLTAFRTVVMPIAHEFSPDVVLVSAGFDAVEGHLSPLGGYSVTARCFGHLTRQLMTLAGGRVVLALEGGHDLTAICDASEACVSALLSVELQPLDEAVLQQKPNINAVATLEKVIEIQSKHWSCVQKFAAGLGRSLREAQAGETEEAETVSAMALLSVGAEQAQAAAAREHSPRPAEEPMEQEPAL

[4] = molecular target: Histone deacetylase 2 (Homo sapiens) (UniProt Q92769); experiment: Inhibition of HDAC2 in human HeLa nuclear extract at 0.1 to 1 uM using HDAC substrate incubated for 30 mins by microplate reader assay; assay type: cell-free
Sequence of Histone deacetylase 2 (Homo sapiens) (Q92769 whole entry): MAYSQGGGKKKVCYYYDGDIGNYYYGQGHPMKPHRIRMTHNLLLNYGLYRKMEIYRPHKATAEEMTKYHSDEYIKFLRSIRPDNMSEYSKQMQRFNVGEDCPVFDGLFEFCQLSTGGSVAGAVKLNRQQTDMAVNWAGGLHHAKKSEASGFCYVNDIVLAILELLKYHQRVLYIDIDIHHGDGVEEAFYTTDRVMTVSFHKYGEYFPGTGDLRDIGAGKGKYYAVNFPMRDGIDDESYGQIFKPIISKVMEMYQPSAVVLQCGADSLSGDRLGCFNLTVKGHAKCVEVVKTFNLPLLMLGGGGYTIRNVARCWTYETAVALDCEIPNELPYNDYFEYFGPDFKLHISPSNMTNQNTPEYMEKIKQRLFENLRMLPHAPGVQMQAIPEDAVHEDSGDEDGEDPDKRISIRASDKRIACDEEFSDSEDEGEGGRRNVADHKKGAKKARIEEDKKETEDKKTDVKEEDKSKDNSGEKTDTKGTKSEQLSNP

[5] = molecular target: T1, Histone deacetylase 8 (Homo sapiens) (UniProt Q9BY41); experiment: Inhibition of recombinant human GST-His-tagged HDAC8 at 1 uM using fluorogenic HDAC substrate incubated for 30 mins by microplate reader assay relative to control
T1 sequence (whole entry): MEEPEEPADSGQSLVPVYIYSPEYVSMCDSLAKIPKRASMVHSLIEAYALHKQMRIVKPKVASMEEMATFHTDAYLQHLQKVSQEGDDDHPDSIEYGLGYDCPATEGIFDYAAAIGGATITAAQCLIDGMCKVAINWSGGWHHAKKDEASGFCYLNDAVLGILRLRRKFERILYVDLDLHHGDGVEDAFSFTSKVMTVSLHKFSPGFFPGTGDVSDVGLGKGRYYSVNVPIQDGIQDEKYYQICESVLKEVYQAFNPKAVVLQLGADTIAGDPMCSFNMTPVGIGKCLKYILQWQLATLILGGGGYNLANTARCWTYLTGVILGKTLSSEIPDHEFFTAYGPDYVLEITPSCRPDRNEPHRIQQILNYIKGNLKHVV

[6] = molecular target: T2, Protein deacetylase HDAC6 (Homo sapiens) (UniProt Q9UBN7); experiment: Inhibition of recombinant human GST-His-tagged HDAC6 at 0.1 to 1 uM using fluorogenic HDAC substrate incubated for 30 mins by microplate reader assay
T2 sequence (whole entry): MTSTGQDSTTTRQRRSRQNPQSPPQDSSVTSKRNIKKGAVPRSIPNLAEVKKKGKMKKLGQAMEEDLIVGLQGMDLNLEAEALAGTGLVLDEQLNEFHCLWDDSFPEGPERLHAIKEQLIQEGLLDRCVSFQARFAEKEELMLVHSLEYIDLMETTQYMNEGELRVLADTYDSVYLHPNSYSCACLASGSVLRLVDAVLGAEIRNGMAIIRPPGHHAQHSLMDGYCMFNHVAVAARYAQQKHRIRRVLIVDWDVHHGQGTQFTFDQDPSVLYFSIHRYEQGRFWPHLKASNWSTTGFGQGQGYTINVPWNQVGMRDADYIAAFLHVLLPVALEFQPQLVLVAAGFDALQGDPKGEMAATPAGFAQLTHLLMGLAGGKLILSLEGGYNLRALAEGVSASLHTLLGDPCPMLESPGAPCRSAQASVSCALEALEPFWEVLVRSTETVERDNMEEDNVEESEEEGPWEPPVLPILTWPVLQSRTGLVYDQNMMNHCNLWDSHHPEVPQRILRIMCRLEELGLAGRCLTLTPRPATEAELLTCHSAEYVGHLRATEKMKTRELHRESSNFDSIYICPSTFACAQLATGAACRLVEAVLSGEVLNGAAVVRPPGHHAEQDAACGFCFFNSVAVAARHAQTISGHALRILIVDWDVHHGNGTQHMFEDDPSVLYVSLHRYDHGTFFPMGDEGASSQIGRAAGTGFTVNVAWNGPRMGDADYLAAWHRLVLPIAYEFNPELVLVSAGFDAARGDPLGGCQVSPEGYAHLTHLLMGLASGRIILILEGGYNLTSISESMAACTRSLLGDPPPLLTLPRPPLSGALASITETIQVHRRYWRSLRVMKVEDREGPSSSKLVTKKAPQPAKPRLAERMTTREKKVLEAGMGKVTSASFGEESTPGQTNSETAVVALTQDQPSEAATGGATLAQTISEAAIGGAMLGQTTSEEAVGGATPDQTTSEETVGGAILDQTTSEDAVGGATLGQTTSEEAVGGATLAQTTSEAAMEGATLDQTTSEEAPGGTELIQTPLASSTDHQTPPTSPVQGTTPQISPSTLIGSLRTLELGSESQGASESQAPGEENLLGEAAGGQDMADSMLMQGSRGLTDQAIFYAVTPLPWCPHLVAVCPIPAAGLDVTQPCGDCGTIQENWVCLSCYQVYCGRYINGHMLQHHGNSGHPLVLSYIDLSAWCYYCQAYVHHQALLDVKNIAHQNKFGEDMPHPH

[7] = molecular target: Histone deacetylase 1 (Homo sapiens) (UniProt Q13547); experiment: Inhibition of HDAC1 in human HeLa nuclear extract at 0.1 to 1 uM using HDAC substrate incubated for 30 mins by microplate reader assay; assay type: cell-free
Sequence of Histone deacetylase 1 (Homo sapiens) (Q13547 whole entry): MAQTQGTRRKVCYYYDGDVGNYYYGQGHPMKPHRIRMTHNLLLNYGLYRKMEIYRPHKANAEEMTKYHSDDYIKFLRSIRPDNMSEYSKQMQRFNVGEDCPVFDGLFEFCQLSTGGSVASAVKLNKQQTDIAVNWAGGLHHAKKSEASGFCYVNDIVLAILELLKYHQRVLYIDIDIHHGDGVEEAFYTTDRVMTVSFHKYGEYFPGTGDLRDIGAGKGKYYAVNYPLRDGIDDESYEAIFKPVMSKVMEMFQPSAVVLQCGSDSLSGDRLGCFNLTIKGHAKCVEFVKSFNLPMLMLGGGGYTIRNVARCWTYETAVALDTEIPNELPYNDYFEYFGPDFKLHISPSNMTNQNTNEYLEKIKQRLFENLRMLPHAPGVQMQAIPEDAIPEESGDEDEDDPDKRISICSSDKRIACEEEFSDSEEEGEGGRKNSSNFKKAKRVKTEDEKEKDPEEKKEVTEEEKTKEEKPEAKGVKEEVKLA

[8] = molecular target: Histone deacetylase 4 (Homo sapiens) (UniProt P56524); experiment: Inhibition of recombinant human GST-His-tagged HDAC4 at 0.1 to 1 uM using fluorogenic HDAC substrate incubated for 30 mins by microplate reader assay
Sequence of Histone deacetylase 4 (Homo sapiens) (P56524 whole entry): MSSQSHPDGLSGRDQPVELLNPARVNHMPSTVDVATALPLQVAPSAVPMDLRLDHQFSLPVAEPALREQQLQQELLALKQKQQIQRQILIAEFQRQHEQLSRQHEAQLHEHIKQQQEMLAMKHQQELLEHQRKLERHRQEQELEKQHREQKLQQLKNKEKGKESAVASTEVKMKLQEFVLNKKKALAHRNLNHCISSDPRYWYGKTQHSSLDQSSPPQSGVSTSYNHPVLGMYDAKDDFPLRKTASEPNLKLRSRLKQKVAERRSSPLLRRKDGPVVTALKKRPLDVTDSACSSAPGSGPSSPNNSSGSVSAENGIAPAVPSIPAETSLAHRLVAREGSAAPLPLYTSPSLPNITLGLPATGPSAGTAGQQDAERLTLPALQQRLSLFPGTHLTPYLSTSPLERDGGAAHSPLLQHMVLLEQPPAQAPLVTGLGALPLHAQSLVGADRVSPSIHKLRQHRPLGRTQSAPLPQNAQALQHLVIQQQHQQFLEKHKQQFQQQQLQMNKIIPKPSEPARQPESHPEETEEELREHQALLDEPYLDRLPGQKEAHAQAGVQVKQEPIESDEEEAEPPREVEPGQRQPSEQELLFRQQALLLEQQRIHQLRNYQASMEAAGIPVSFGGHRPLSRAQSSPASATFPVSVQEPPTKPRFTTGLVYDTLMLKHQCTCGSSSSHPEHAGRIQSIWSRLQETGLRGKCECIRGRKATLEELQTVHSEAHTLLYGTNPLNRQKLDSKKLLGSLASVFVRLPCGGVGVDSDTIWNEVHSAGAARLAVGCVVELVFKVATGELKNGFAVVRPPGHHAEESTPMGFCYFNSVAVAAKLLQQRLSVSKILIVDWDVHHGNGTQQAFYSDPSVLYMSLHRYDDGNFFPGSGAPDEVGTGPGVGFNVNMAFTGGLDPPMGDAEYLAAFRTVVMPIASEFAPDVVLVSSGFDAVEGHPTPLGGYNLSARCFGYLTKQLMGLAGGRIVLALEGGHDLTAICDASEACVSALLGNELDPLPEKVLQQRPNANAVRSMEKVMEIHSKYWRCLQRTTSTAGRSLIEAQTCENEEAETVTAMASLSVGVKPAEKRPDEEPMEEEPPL

[9] = molecular target: T3, Histone deacetylase 7 (Homo sapiens) (UniProt Q8WUI4); experiment: Inhibition of recombinant human GST-His-tagged HDAC7 at 1 uM using fluorogenic HDAC substrate incubated for 30 mins by microplate reader assay relative to control
T3 sequence (whole entry): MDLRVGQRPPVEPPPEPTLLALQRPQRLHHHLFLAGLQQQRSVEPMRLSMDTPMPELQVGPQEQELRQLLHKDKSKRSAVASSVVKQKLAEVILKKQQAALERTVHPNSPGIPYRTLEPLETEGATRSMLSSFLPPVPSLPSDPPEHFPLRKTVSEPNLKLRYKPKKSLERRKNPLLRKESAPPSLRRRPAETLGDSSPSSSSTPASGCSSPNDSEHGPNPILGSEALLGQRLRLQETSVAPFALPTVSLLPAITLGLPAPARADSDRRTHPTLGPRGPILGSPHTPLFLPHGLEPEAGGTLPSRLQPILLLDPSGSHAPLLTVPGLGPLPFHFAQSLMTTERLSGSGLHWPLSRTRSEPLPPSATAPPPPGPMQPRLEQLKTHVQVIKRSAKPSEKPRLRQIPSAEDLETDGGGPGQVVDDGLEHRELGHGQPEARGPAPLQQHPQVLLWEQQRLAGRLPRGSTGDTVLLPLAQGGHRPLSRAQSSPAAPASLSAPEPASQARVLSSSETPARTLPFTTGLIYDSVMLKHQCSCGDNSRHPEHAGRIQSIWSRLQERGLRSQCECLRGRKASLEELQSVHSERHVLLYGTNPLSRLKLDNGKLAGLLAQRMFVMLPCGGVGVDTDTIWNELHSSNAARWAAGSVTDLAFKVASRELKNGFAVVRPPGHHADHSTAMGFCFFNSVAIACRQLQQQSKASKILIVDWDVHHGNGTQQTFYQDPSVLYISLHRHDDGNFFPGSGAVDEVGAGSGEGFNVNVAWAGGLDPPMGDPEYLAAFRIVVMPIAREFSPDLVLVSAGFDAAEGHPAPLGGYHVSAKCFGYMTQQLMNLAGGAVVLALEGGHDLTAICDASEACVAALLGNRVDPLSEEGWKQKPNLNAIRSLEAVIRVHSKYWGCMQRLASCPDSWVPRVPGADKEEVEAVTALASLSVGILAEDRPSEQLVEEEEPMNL

inhibition [2]	inhibition [3]	inhibition [4]	inhibition [5]	inhibition [6]	inhibition [7]	inhibition [8]	inhibition [9]	Compound	Activity [1]
–	–	–	–	–	–	–	–	CCOC(=O)C1=CN(CCCC(=O)OC)S(=O)(=O)NC1c1ccc(Cl)cc1Cl (stereo not given)	Active
–	–	–	–	–	–	–	–	COC(=O)CCCN1C=C(C(=O)OCc2ccccc2)C(c2ccc(Cl)cc2Cl)NS1(=O)=O (stereo not given)	Active
–	–	–	–	–	–	–	–	CC1=C(C(=O)OCc2ccccc2)C(c2ccc(Cl)cc2Cl)NC(=O)N1CCCC(=O)O (stereo not given)	Active
–	–	–	–	–	–	–	–	CCOC(=O)C1=CN(Cc2ccc(C(=O)O)cc2)S(=O)(=O)NC1c1ccc(Cl)cc1Cl (stereo not given)	Active
–	–	–	–	–	–	–	–	CCOC(=O)C1=CN(C(=O)OC(C)(C)C)S(=O)(=O)N(Cc2ccc(C(=O)OC(C)(C)C)cc2)C1c1ccc(Cl)cc1Cl (stereo not given)	Active
inactive	inactive	inactive	35 to 60%	inactive	inactive	inactive	–	COC(=O)CCCN1C=C(C(=O)O)C(c2ccc(Cl)cc2Cl)NS1(=O)=O (stereo not given)	Active
inactive	inactive	inactive	35 to 60%	inactive	inactive	inactive	–	CCOC(=O)C1=CN(CCCC(=O)NO)S(=O)(=O)NC1c1ccc(Cl)cc1Cl (stereo not given)	Active
inactive	inactive	inactive	35 to 60%	inactive	inactive	inactive	–	CCOC(=O)C1=CNS(=O)(=O)N(Cc2ccc(C(=O)O)cc2)C1c1ccc(Cl)cc1Cl (stereo not given)	Active
–	–	–	–	–	–	–	–	CCOC(=O)C1=CN(Cc2ccc(CO)cc2)S(=O)(=O)NC1c1ccc(Cl)cc1Cl (stereo not given)	Active
–	–	–	–	–	–	–	–	O=C(O)CCCN1C=C(C(=O)O)C(c2ccc(Cl)cc2Cl)NS1(=O)=O (stereo not given)	Active
inactive	inactive	inactive	35 to 60%	inactive	inactive	inactive	40%	CCOC(=O)C1=CN(Cc2ccc(C(=O)NO)cc2)S(=O)(=O)NC1c1ccc(Cl)cc1Cl (stereo not given)	Active
